Experimental data from ChEMBL document CHEMBL1154307, “Eucalmaidins A-E, (+)-oleuropeic acid derivatives from the fresh leaves of Eucalyptus maideni” (J Nat Prod, 2009).
Active and inactive are the calls of the source. The calls are words filed in the database; no cut-off is given here.

How the values were obtained:
[1] = Cytotoxicity against african green monkey Vero cells after 3 days by MTT assay; format: cell-based; settings: chlorocebus sabaeus, read-out: MNCC
In short: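 Confluent Vero monolayers were exposed in triplicate to serial sample dilutions in DMEM with 2% FBS (pH 7.2) for 3 days. MTT was then added for 4 h and the formazan dissolved in DMSO. OD was read at 540 and 630 nm against untreated control. The maximal noncytotoxic concentration was taken as the highest concentration showing no cytotoxic effect.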

Human alphaherpesvirus 1 = experiment: Antiviral activity against HSV1 infected in african green monkey Vero cells assessed as inhibition of virus-induced cytopathic effect after 3 days by crystal violet staining; format: functional
In short: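 Vero cells grown 24 h in 24-well plates, then infected with 30 PFU HSV-1 together with serial sample dilutions in DMEM containing 2% FBS, adjusted to pH 7.2 with NaHCO3 and Hepes. Overlay medium held 1% methylcellulose. After 3 days, cells were fixed with formalin, stained with crystal violet, and plaques counted. The concentration giving 100% plaque reduction versus untreated infected control was read from graphic plots.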

SMILES | MNTC at 72 h [1] [µM] | inhibition (Human alphaherpesvirus 1) | Concentration giving 100% plaque reduction (IC100) (Human alphaherpesvirus 1) [mM]
COc1cc([C@@H]2c3cc(O)c(OC)cc3C[C@H](CO)[C@H]2CO[C@@H]2O[C@H](CO)[C@@H](O)[C@H](O)[C@H]2O)ccc1O | 380 | inactive | –
CC(C)(O)C1CC=C(C(=O)O)CC1 (racemic) | > 1090 | inactive | –
Nc1nc2c(ncn2COCCO)c(=O)[nH]1 [ACYCLOVIR] | – | – | 0.0043
Cc1cc(=O)c2c(O)cc(O[C@@H]3O[C@H](COC(=O)C4=CC[C@H](C(C)(C)O)CC4)[C@@H](O)[C@H](O)[C@H]3O)cc2o1 [CYPELLOCARPA C] | > 380 | inactive | –
CC(C)(O)[C@H]1CC=C(C(=O)OC[C@H]2O[C@@H](Oc3cc(C(=O)O)cc(O)c3O)[C@H](O)[C@@H](O)[C@@H]2O)CC1 [CYPELLOCARPIN A] | 30 | inactive | –
CC1(O)CC(=O)c2c(O)cc(O[C@@H]3O[C@H](COC(=O)C4=CC[C@H](C(C)(C)O)CC4)[C@@H](O)[C@H](O)[C@H]3O)cc2O1 (stereo partly specified) [CYPELLOCARPIN B] | 20 | inactive | –
CC(C)(O)[C@H]1CC=C(C(=O)OC[C@H]2O[C@@H](O)[C@H](O)[C@@H](O)[C@@H]2O)CC1 [EUCALMAIDIN A] | > 580 | inactive | –
CC(C)(O)[C@H]1CC=C(C(=O)OC[C@H]2O[C@@H](Oc3c(O)cc(C(=O)O)cc3O)[C@H](O)[C@@H](O)[C@@H]2O)CC1 [EUCALMAIDIN B] | 400 | inactive | –
COc1cc(C(=O)O)cc(OC)c1O[C@@H]1O[C@H](COC(=O)C2=CC[C@H](C(C)(C)O)CC2)[C@@H](O)[C@H](O)[C@H]1O [EUCALMAIDIN C] | 380 | inactive | –
O=c1c(O)c(-c2ccc(O)c(O)c2)oc2cc(O)cc(O)c12 [QUERCETIN] | < 20 | – | 0.33
C[C@@H]1O[C@@H](Oc2c(-c3ccc(O)c(O)c3)oc3cc(O)cc(O)c3c2=O)[C@H](O)[C@H](O)[C@H]1O [QUERCITRIN] | 10 | inactive | –
